Reference: ChEMBL document CHEMBL1765069, “Decahydroquinoline amides as highly selective CB2 agonists: role of selectivity on in vivo efficacy in a rodent model of analgesia” (Bioorg Med Chem Lett, 2011)
Values joined by “and” are separate entries in the source; they are usually repeats but may differ in a detail not shown here. Equal entries are not always repeated.

Experiments:
Cannabinoid receptor 2 [1] = target: T1, Cannabinoid receptor 2 (Homo sapiens, UniProt P34972); assay: Agonist activity at human CB2 receptor expressed in CHOK1 cells assessed as inhibition of forskolin-induced cAMP production treated 15 mins before forskolin challenge measured after 1 hr by HTRF assay relative to control; type: functional, cell-based; conditions: CHO-K1
T1 sequence (P34972 whole entry): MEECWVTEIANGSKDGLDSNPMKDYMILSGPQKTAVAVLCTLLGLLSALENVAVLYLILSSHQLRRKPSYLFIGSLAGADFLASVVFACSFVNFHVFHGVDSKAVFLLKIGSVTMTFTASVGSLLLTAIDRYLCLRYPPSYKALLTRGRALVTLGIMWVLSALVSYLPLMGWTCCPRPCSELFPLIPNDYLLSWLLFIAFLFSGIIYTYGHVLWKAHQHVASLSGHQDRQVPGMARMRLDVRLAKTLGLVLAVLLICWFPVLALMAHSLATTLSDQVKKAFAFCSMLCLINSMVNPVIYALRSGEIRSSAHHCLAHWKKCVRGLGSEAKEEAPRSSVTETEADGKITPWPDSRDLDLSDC
Method in brief: (§1)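 CHO-K1 cells (1000 per well) expressing human or rat CB1 or CB2 were preincubated with compound at room temperature for 15 min. Forskolin at EC70 was then added for a further 30 min at room temperature. cAMP was read by HTRF (d2-cAMP plus anti-cAMP-cryptate, final 1 h at room temperature). IC50 and % Emax were reported.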

Cannabinoid receptor 2 [2] = target: T1, Cannabinoid receptor 2; assay: Agonist activity at human CB2 receptor expressed in CHOK1 cells assessed as inhibition of forskolin-induced cAMP production treated 15 mins before forskolin challenge measured after 1 hr by HTRF assay; type: functional, cell-based, CHO-K1
Method in brief: (§2)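 CHO-K1 cells (1000 per well) expressing human or rat CB1 or CB2 were preincubated with compound for 15 min at room temperature. Forskolin was then added at its EC70 for 30 min at room temperature. cAMP was detected by HTRF (d2-cAMP plus anti-cAMP cryptate) after a final 1 h incubation at room temperature. Values are reported as IC50 with % Emax.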

Cannabinoid receptor 1 [3] = target: T2, Cannabinoid receptor 1 (Homo sapiens, UniProt P21554); assay: Agonist activity at human CB1 receptor expressed in CHOK1 cells assessed as inhibition of forskolin-induced cAMP production treated 15 mins before forskolin challenge measured after 1 hr by HTRF assay; type: functional, cell-based, CHO-K1; method in brief: as §2
T2 sequence (P21554 whole entry): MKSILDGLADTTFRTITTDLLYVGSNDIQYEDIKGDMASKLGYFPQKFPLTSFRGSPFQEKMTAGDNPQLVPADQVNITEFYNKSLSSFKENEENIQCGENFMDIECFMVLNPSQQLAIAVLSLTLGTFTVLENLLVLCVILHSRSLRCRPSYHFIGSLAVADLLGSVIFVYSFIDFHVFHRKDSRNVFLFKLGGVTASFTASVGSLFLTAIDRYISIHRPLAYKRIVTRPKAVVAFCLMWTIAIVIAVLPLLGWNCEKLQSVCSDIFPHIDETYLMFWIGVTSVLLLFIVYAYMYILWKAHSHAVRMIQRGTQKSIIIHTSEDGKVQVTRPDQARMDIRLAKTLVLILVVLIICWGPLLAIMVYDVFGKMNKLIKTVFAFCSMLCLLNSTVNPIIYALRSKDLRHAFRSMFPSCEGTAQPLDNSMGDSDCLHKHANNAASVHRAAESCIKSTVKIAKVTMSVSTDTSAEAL

Cannabinoid receptor 1 [4] = target: T2, Cannabinoid receptor 1; assay: Agonist activity at human CB1 receptor expressed in CHOK1 cells assessed as inhibition of forskolin-induced cAMP production treated 15 mins before forskolin challenge measured after 1 hr by HTRF assay relative to control; type: functional, cell-based; conditions: CHO-K1; method in brief: as §1

Row | SMILES | Emax (Cannabinoid receptor 2 [1]) | IC50 (Cannabinoid receptor 2 [2]) | IC50 (Cannabinoid receptor 1 [3]) [nM] | Emax (Cannabinoid receptor 1 [4])
1 | CS(=O)(=O)c1ccc([C@@]2(O)CCN(C(=O)c3ccccc3)[C@H]3CCCC[C@@H]32)cc1 | 56% | 106 nM | – | –
2 | O=C(c1csc(-c2ccncc2)n1)N1CCC(O)(c2ccccc2)[C@@H]2CCCC[C@@H]21 (stereo partly drawn) [listing 1 of 2 here] | – | 5220 nM and 597 nM | > 17000 | –
3 | O=C(c1ccc(C(F)(F)F)nc1)N1CC[C@@](O)(c2ccccc2)[C@@H]2CCCC[C@@H]21 (racemic) | 96% | 12 nM | > 17000 | –
4 | O=C(c1ccncn1)N1CC[C@@](O)(c2ccccc2)[C@@H]2CCCC[C@@H]21 (racemic) | 103% | 140 nM | > 17000 | –
5 | O=C(c1cscn1)N1CC[C@@](O)(c2ccccc2)[C@@H]2CCCC[C@@H]21 (racemic) | 101% | 41 nM | > 17000 | –
6 | CS(=O)(=O)c1cccc([C@@]2(O)CCN(C(=O)c3ccccc3)[C@H]3CCCC[C@@H]32)c1 | 52% | 338 nM | – | –
7 | CN1CC(C(=O)N2CC[C@@](O)(c3ccccc3)[C@@H]3CCCC[C@@H]32)CCC1=O (mixture of isomers) | 99% | 135 nM | > 17000 | –
8 | O=C(c1csc(-c2ccncc2)n1)N1CCC(O)(c2ccccc2)[C@@H]2CCCC[C@@H]21 (single isomer, unassigned; form 1) [listing 1 of 2 here] | 100% | – | – | 12%
9 | O=C(c1csc(-c2ccncc2)n1)N1CCC(O)(c2ccccc2)[C@@H]2CCCC[C@@H]21 (single isomer, unassigned; form 2) [listing 1 of 2 here] | 98% | – | – | 18%
10 | O=C(c1ncccn1)N1CC[C@@](O)(c2ccccc2)[C@@H]2CCCC[C@@H]21 (racemic) | 101% | 29 nM | > 17000 | –
11 | O=C(c1cccc2[nH]ncc12)N1CCC(O)(c2ccccc2)[C@@H]2CCCC[C@@H]21 (stereo partly drawn) [listing 1 of 2 here] | – | 4.9 nM | 4250 | –
12 | COc1ccc([C@@]2(O)CCN(C(=O)c3ccccc3)[C@H]3CCCC[C@@H]32)cc1 | 66% | 358 nM | – | –
13 | O=C(C1CNCCN1)N1CC[C@@](O)(c2ccccc2)[C@@H]2CCCC[C@@H]21 (mixture of isomers) | 91% | 62 nM | > 17000 | –
14 | O=C(c1ccc(OCC(F)(F)F)nc1)N1CC[C@@](O)(c2ccccc2)[C@@H]2CCCC[C@@H]21 (racemic) | 100% | 16 nM | > 17000 | –
15 | O=C(c1csc(-c2ccncc2)n1)N1CCC(O)(c2ccccc2)[C@@H]2CCCC[C@@H]21 (single isomer, unassigned; form 4) [listing 1 of 2 here] | 19% | – | – | 46%
16 | Cc1ccc(C(=O)N2CC[C@@](O)(c3ccccc3)[C@@H]3CCCC[C@@H]32)cn1 (racemic) | 99% | – | – | –
17 | O=C(c1nnc[nH]1)N1CC[C@@](O)(c2ccccc2)[C@@H]2CCCC[C@@H]21 (racemic) | 101% | 282 nM | > 17000 | –
18 | Cn1ccnc1C(=O)N1CC[C@@](O)(c2ccccc2)[C@@H]2CCCC[C@@H]21 (racemic) | 100% | 124 nM | > 17000 | –
19 | O=C(c1cccc2[nH]ncc12)N1CCC(O)(c2ccccc2)[C@@H]2CCCC[C@@H]21 (single isomer, unassigned) [listing 1 of 2 here] | – | 1.6 nM | > 17000 | –
20 | CN1CCC(C(=O)N2CC[C@@](O)(c3ccccc3)[C@@H]3CCCC[C@@H]32)CC1 (racemic) | 98% | 395 nM | > 17000 | –
21 | Cc1cccc(C(=O)N2CC[C@@](O)(c3ccccc3)[C@@H]3CCCC[C@@H]32)n1 (racemic) | 99% | 6.1 nM | > 17000 | –
22 | O=C(c1cc(-c2ccccc2F)[nH]n1)N1CC[C@](O)(c2ccccc2)[C@H]2CCCC[C@@H]21 | 81% | – | – | 56%
23 | O=C(c1csc(-c2ccncc2)n1)N1CCC(O)(c2ccccc2)[C@@H]2CCCC[C@@H]21 (single isomer, unassigned; form 1) [listing 2 of 2 here] | – | 0.55 nM | > 17000 | –

Row | SMILES | Emax (Cannabinoid receptor 2 [1]) | IC50 (Cannabinoid receptor 2 [2]) | IC50 (Cannabinoid receptor 1 [3]) [nM] | Emax (Cannabinoid receptor 1 [4])
24 | O=C(c1cc(-c2ccccc2F)n[nH]1)N1CC[C@](O)(c2ccccc2)[C@H]2CCCC[C@@H]21 | – | 1290 nM | > 17000 | –
25 | O=C(c1csc(-c2ccncc2)n1)N1CCC(O)(c2ccccc2)[C@@H]2CCCC[C@@H]21 (single isomer, unassigned; form 3) [listing 1 of 2 here] | 97% | – | – | 51%
26 | O=C(c1csc(-c2ccncc2)n1)N1CCC(O)(c2ccccc2)[C@@H]2CCCC[C@@H]21 (single isomer, unassigned; form 2) [listing 2 of 2 here] | – | 7.9 nM | > 17000 | –
27 | O=C(c1ccccc1)N1CC[C@](O)(c2ccc(Cl)cc2)[C@H]2CCCC[C@@H]21 | 88% | 155 nM | – | –
28 | O=C(c1ccccc1)N1CC[C@](O)(c2cccnc2)[C@H]2CCCC[C@@H]21 | 86% | 938 nM | – | –
29 | O=C(c1csc(-c2ccncc2)n1)N1CCC(O)(c2ccccc2)[C@@H]2CCCC[C@@H]21 (single isomer, unassigned; form 4) [listing 2 of 2 here] | – | > 17000 nM | 930 | –
30 | O=C([C@@H]1C[C@@H](O)CCN1)N1CC[C@@](O)(c2ccccc2)[C@@H]2CCCC[C@@H]21 (racemic) | 87% | 2180 nM | > 17000 | –
31 | O=C(c1ccc(C2CC2)nc1)N1CC[C@@](O)(c2ccccc2)[C@@H]2CCCC[C@@H]21 (racemic) | 96% | 12 nM | > 17000 | –
32 | CN1CCCCC1C(=O)N1CC[C@@](O)(c2ccccc2)[C@@H]2CCCC[C@@H]21 (mixture of isomers) | 100% | 56 nM | > 17000 | –
33 | O=C(c1ccccc1)N1CC[C@](O)(c2cccc(C(F)(F)F)c2)[C@H]2CCCC[C@@H]21 | -16% | 810 nM | – | –
34 | N#Cc1cccc([C@@]2(O)CCN(C(=O)c3ccccc3)[C@H]3CCCC[C@@H]32)c1 | 85% | 1050 nM | – | –
35 | O=C(c1cn(CC(F)(F)F)cn1)N1CC[C@@](O)(c2ccccc2)[C@@H]2CCCC[C@@H]21 (racemic) | 104% | 26 nM | > 17000 | –
36 | O=C(c1csc(-c2ccncc2)n1)N1CCC(O)(c2ccccc2)[C@@H]2CCCC[C@@H]21 (stereo partly drawn) [listing 2 of 2 here] | 77% and 89% | – | – | 10% and 3%
37 | O=C(c1ccon1)N1CC[C@@](O)(c2ccccc2)[C@@H]2CCCC[C@@H]21 (racemic) | 102% | 11 nM | > 17000 | –
38 | O=C1CC(C(=O)N2CC[C@@](O)(c3ccccc3)[C@@H]3CCCC[C@@H]32)CN1 (mixture of isomers) | 89% | 3470 nM | > 17000 | –
39 | O=C(c1cccc2[nH]ncc12)N1CCC(O)(c2ccccc2)[C@@H]2CCCC[C@@H]21 (single isomer, unassigned) [listing 2 of 2 here] | 100% | – | – | 28%
40 | O=C(c1ccccc1)N1CC[C@](O)(c2cccc(Cl)c2)[C@H]2CCCC[C@@H]21 | 69% | 493 nM | – | –
41 | O=C1CCC(C(=O)N2CC[C@@](O)(c3ccccc3)[C@@H]3CCCC[C@@H]32)N1 (mixture of isomers) | 102% | 193 nM | > 17000 | –
42 | O=C(c1cccc2[nH]ncc12)N1CCC(O)(c2ccccc2)[C@@H]2CCCC[C@@H]21 (stereo partly drawn) [listing 2 of 2 here] | 100% | – | – | 95%
43 | O=C(c1csc(-c2ccncc2)n1)N1CCC(O)(c2ccccc2)[C@@H]2CCCC[C@@H]21 (single isomer, unassigned; form 3) [listing 2 of 2 here] | – | 388 nM | > 17000 | –
44 | O=C(c1ccccc1)N1CC[C@](O)(c2ccccn2)[C@H]2CCCC[C@@H]21 | 65% | 1360 nM | – | –
45 | O=C(c1ccncc1F)N1CC[C@@](O)(c2ccccc2)[C@@H]2CCCC[C@@H]21 (racemic) | 99% | 6.3 nM | > 17000 | –
